{"source": "ChEMBL document CHEMBL3774327", "about": "“Design, synthesis, and analysis of antagonists of GPR55: Piperidine-substituted 1,3,4-oxadiazol-2-ones” (Bioorg Med Chem Lett, 2016)"}
{"biological_target": "G-protein coupled receptor 55 (Homo sapiens, UniProt Q9Y2T6)", "sequence (Q9Y2T6 whole entry, looked up, stated change not applied, the tested form may be a part)": "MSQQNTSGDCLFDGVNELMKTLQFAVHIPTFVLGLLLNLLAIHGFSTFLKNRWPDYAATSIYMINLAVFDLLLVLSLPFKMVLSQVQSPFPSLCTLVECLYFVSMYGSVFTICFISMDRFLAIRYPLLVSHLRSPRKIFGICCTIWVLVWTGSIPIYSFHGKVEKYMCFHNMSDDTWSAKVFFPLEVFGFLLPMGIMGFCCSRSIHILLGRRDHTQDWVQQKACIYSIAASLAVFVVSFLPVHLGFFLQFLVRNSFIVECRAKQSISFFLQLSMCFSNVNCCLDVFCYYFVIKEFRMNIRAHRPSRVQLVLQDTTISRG", "test": "(§1) Antagonist activity at beta-galactosidase fragment-fused GRP55 (unknown origin) over-expressed with N-terminal deletion beta-galactosidase mutant-tagged beta-arr2 in […] cells assessed as inhibition of LPI induced beta-arrestin activity preincubated for 30 mins by PathHunter chemiluminescent complementation assay", "format": "cell-based", "conditions": "cho-k1", "how_it_was_run": "(§2)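 Inhibition of LPI-induced β-arrestin activity was quantitated by chemiluminescence. Concentration-response curves were run in triplicate against 6 μM LPI, and IC50 was derived with 95% confidence intervals.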"}
{"compound": "COc1ccc(-c2nn(C3CCN(C(=O)C4(c5ccc(OC)cc5)CC4)CC3)c(=O)o2)cc1", "IC50": "ND(Insoluble)"}
{"compound": "COc1ccc(C2(C(=O)N3CCC(n4nc(-c5ccccc5)oc4=O)CC3)CC2)cc1", "IC50": "ND(Insoluble)"}
{"compound": "O=C(N1CCC(n2nc(-c3ccc(C(F)(F)F)cc3)oc2=O)CC1)C1(c2ccccc2)CC1", "IC50": "ND(Insoluble)"}
{"biological_target": "G-protein coupled receptor 55 (Homo sapiens, UniProt Q9Y2T6)", "test": "as §1", "format": "cell-based", "conditions": "cho-k1; read-out: IC50", "how_it_was_run": "as §2", "units": {"IC50": "nM"}}
{"compound": "O=C(N1CCC(n2nc(-c3ccccc3)oc2=O)CC1)C1(c2ccc(Cl)cc2)CC1", "IC50": 640}
{"compound": "Cc1ccc(C2(C(=O)N3CCC(n4nc(-c5ccccc5)oc4=O)CC3)CC2(C)C)cc1", "note": "(racemic)", "IC50": 770}
{"compound": "COc1ccc(C2(C(=O)N3CCC(n4nc(-c5ccc(C(F)(F)F)cc5)oc4=O)CC3)CC2)cc1", "IC50": 1800}
{"compound": "O=C(N1CCC(n2nc(-c3ccccc3)oc2=O)CC1)C1(c2ccc(Cl)cc2Cl)CC1", "IC50": 2500}
{"compound": "COc1ccc(-c2nn(C3CCN(C(=O)C4(c5ccccc5)CC4)CC3)c(=O)o2)cc1", "IC50": 7000}
{"compound": "O=C(N1CCC(n2nc(-c3cccnc3)oc2=O)CC1)C1(c2ccccc2)CC1", "IC50": 420}
{"compound": "O=C(N1CCC(n2nc(-c3ccccc3)oc2=O)CC1)C1(c2ccccc2)CC1", "IC50": 12000}
{"tested_on": "not listed separately", "test": "Antagonist activity at GRP55E (unknown origin) over-expressed with GFP-tagged beta-arr2 in human U2OS cells assessed as inhibition of LPI induced beta-arrestin recruitment preincubated for 30 mins by beta-arrestin recruitment assay", "format": "cell-based", "conditions": "not given", "units": {"IC50": "nM"}}
{"compound": "O=C(N1CCC(n2nc(-c3ccco3)oc2=O)CC1)C1(c2ccccc2)CC1", "IC50": "> 15000"}
{"compound": "O=C(N1CCC(n2nc(-c3cccs3)oc2=O)CC1)C1(c2ccccc2)CC1", "IC50": "> 15000"}
{"compound": "O=C(c1cccc2ccccc12)N1CCC(n2nc(-c3ccccc3)oc2=O)CC1", "IC50": "> 15000"}
{"compound": "O=C(N1CCC(n2nc(-c3cccc(C(F)(F)F)c3)oc2=O)CC1)C1(c2ccccc2)CC1", "IC50": "> 15000"}
{"tested_on": "not listed separately", "test": "Antagonist activity at HA-epitope tagged GRP55E expressed with GFP-tagged beta-arr2 in human U2OS cells assessed as LPI-stimulated redistribution of beta-arr2 preincubated for 15 mins by beta-arrestin translocation assay", "format": "cell-based", "conditions": "not given", "units": {"IC50": "nM"}}
{"compound": "Cc1cc(C)c2nc(-c3ccccn3)cc(C(=O)Nc3ccc(S(=O)(=O)Nc4onc(C)c4C)cc3)c2c1", "IC50": 220}
{"compound": "Cc1nc(N2CCN(C(=O)c3ccco3)CC2)c2c3c(sc2n1)CCCC3", "IC50": 700}
{"compound": "Cc1ccc(C2(C(=O)N3CCC(n4nc(-c5ccccc5)oc4=O)CC3)CC2)cc1", "IC50": 1100}
